Measured values as given in ChEMBL document CHEMBL1914324, “Discovery of novel spirocyclic inhibitors of fatty acid amide hydrolase (FAAH). Part 2. Discovery of 7-azaspiro[3.5]nonane urea PF-04862853, an orally efficacious inhibitor of fatty acid amide hydrolase (FAAH) for pain” (Bioorg Med Chem Lett, 2011).
Active and inactive are the calls of the source. No cut-off for these calls is given here.

Legend:
[1] = biological target: T1, Fatty-acid amide hydrolase 1 (Homo sapiens) (UniProt O00519); test: Ratio of Kinact to Ki for human FAAH activity
T1 sequence (whole entry): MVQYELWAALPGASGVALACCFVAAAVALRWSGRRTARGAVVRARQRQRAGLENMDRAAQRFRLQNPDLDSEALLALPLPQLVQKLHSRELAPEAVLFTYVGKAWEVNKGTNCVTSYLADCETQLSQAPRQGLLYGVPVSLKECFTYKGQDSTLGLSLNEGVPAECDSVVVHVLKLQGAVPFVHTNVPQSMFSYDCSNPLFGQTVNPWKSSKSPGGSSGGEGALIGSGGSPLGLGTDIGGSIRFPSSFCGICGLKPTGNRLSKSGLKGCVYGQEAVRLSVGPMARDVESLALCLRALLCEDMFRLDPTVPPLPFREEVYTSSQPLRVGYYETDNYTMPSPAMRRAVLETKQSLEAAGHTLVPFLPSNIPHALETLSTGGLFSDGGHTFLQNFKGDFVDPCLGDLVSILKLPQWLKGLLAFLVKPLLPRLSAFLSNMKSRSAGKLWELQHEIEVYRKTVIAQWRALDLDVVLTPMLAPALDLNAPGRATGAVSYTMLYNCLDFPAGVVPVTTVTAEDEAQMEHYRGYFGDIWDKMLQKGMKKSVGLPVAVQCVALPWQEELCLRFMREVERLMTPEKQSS
Summary of the method: (§1)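 kinact/Ki determined against human and rat FAAH. Each value is the average of at least two independent determinations.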

[2] = biological target: T2, Fatty-acid amide hydrolase 1 (Rattus norvegicus) (UniProt P97612); test: Ratio of Kinact to Ki for rat FAAH activity; summary of the method: as §1
T2 sequence (whole entry): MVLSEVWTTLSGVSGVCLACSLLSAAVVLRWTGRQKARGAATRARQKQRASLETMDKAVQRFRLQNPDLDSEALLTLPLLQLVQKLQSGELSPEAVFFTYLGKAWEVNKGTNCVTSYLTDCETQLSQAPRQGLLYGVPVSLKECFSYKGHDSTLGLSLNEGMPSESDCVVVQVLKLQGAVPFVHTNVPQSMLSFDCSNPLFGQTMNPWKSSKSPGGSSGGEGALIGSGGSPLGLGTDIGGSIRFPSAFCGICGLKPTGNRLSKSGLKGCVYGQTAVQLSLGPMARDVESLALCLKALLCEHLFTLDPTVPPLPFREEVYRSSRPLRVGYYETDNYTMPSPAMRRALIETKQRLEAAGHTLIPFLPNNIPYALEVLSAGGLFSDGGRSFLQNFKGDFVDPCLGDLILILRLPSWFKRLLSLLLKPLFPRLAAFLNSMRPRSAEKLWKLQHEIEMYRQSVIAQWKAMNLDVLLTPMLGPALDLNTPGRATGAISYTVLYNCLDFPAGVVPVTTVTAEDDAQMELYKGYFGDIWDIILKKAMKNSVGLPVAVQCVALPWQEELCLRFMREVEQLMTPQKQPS

[3] = biological target: T1, Fatty-acid amide hydrolase 1 (Homo sapiens); test: Inhibition of FAAH in human brain membrane using rhodamine-tagged fluorophosphonate probe at 100 uM by competitive activity-based protein profiling method; type: cell membranes
Summary of the method: (§2)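 Competitive activity-based protein profiling against >200 human serine hydrolases, FAAH included. Compound tested at 100 µM in human brain membrane and soluble liver proteomes. Residual hydrolase activity labelled with a rhodamine-tagged fluorophosphonate probe.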

[4] = biological target: Voltage-gated inwardly rectifying potassium channel KCNH2 (Homo sapiens, UniProt Q12809); test: Displacement of dofetilide from ERG
Sequence of Voltage-gated inwardly rectifying potassium channel KCNH2 (Q12809 whole entry): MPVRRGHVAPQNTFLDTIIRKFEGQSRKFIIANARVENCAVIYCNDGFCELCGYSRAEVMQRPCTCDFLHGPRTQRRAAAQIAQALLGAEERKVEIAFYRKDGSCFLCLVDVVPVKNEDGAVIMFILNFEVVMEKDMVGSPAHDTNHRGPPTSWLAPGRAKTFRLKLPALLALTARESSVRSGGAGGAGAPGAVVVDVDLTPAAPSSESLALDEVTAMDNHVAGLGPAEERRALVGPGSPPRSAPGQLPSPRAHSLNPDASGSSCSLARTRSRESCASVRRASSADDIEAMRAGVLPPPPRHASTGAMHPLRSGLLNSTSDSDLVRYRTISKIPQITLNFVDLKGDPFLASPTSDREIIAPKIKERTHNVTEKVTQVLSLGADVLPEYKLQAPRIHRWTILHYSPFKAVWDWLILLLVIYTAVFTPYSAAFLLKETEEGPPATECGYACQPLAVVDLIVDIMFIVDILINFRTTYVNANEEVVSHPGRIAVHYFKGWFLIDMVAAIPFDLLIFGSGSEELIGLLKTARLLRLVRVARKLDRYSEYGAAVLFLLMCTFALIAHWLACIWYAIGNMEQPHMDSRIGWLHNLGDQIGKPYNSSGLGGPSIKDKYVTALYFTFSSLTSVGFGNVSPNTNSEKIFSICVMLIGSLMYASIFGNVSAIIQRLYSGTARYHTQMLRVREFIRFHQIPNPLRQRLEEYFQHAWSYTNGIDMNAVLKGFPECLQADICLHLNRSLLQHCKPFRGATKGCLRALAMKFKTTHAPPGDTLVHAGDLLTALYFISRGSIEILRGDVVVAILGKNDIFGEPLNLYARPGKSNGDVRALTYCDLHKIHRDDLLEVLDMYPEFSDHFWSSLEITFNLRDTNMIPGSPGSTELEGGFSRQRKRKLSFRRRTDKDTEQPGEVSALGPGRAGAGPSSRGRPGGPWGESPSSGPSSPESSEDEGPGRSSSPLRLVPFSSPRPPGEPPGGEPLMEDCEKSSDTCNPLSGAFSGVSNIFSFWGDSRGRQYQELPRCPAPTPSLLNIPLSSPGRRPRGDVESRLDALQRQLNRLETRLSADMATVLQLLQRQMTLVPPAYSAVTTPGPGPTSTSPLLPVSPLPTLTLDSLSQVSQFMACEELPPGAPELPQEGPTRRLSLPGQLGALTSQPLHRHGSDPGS

[5] = biological target: T1, Fatty-acid amide hydrolase 1 (Homo sapiens); test: Inhibition of FAAH in human liver proteomes using rhodamine-tagged fluorophosphonate probe at 100 uM by competitive activity-based protein profiling method; summary of the method: as §2
[6] = Inhibition of cytochrome P450; type: ADME
[7] = test system: Rattus norvegicus; test: Inhibition of FAAH in rat CFA model at 3 mg/kg, po after 3 hrs; type: functional; settings: for minimal effective dose: read-out: MED

SMILES: Cc1noc(NC(=O)N2CCC3(CC2)CC(c2ccc(C(F)(F)F)cc2)C3)c1C
- Ratio [1]: 245 M⁻¹ s⁻¹
- Ratio [2]: 348 M⁻¹ s⁻¹

SMILES: Cc1noc(NC(=O)N2CCC3(CC2)CC(c2ccc(OC(F)(F)F)cc2)CO3)c1C (racemic)
- Ratio [1]: 162 M⁻¹ s⁻¹
- Ratio [2]: 461 M⁻¹ s⁻¹

SMILES: Cc1noc(NC(=O)N2CCC3(CC2)CC(c2ccc(Cl)c(Cl)c2)C3)c1C
- Ratio [1]: 4550 M⁻¹ s⁻¹
- Ratio [2]: 3470 M⁻¹ s⁻¹

SMILES: Cn1nnnc1NC(=O)N1CCC2(CC1)CC(c1cccc(OC(F)(F)F)c1)CO2 (stereo unspecified)
- inhibition [3]: Active
- Ratio [1]: 7110 M⁻¹ s⁻¹
- inhibition (INH) [4]: Not Active
- inhibition [5]: Active
- inhibition (INH) [6]: Not Active
- Ratio [2]: 4560 M⁻¹ s⁻¹
- activity call (active/not active) [7]: Active
- minimal effective dose [7]: 0.1 mg/kg

SMILES: Cn1nnnc1NC(=O)N1CCC2(CC1)CC(c1ccc(F)c(Cl)c1)C2
- Ratio [1]: 16300 M⁻¹ s⁻¹
- Ratio [2]: 5940 M⁻¹ s⁻¹

SMILES: Cn1nnnc1NC(=O)N1CCC2(CC1)CC(c1cccc(OC(F)(F)F)c1)C2
- inhibition [3]: Active
- Ratio [1]: 13200 M⁻¹ s⁻¹
- inhibition (INH) [4]: Not Active
- inhibition [5]: Active
- inhibition (INH) [6]: Not Active
- Ratio [2]: 4570 M⁻¹ s⁻¹
- activity call (active/not active) [7]: Active
- minimal effective dose [7]: 0.1 mg/kg

SMILES: Cc1noc(NC(=O)N2CCC3(CC2)CC(c2ccccc2C(F)(F)F)C3)c1C
- Ratio [1]: 1140 M⁻¹ s⁻¹

SMILES: Cc1noc(NC(=O)N2CCC3(CC2)CC(c2ccc(F)c(Cl)c2)CO3)c1C (racemic)
- Ratio [1]: 1580 M⁻¹ s⁻¹
- Ratio [2]: 3950 M⁻¹ s⁻¹

SMILES: Cc1noc(NC(=O)N2CCC3(CC2)CC(c2cccc(C#N)c2)CO3)c1C (racemic)
- Ratio [1]: 243 M⁻¹ s⁻¹
- Ratio [2]: 999 M⁻¹ s⁻¹

SMILES: Cc1noc(NC(=O)N2CCC3(CC2)CC(c2cccc(OC(F)(F)F)c2)CO3)c1C (racemic)
- Ratio [1]: 1800 M⁻¹ s⁻¹
- Ratio [2]: 3110 M⁻¹ s⁻¹

SMILES: COc1ccccc1C1CC2(CCN(C(=O)Nc3onc(C)c3C)CC2)C1
- Ratio [1]: 2640 M⁻¹ s⁻¹
- Ratio [2]: 265 M⁻¹ s⁻¹

SMILES: Cc1nnc(NC(=O)N2CCC3(CC2)CC(c2cccc(OC(F)(F)F)c2)C3)o1
- Ratio [1]: 1530 M⁻¹ s⁻¹
- Ratio [2]: 2460 M⁻¹ s⁻¹

SMILES: Cc1noc(NC(=O)N2CCC3(CC2)CC(c2ccccc2)C3)c1C
- Ratio [1]: 2080 M⁻¹ s⁻¹
- Ratio [2]: 679 M⁻¹ s⁻¹

SMILES: Cc1noc(NC(=O)N2CCC3(CC2)CC(c2ccc(Cl)c(Cl)c2)CO3)c1C (racemic)
- Ratio [1]: 2430 M⁻¹ s⁻¹
- Ratio [2]: 4360 M⁻¹ s⁻¹

SMILES: Cc1noc(NC(=O)N2CCC3(CC2)CC(c2ccc(OC(F)(F)F)cc2)C3)c1C
- Ratio [1]: 353 M⁻¹ s⁻¹
- Ratio [2]: 229 M⁻¹ s⁻¹

SMILES: Cc1noc(NC(=O)N2CCC3(CC2)CC(c2cccc(Cl)c2)CO3)c1C (stereo in doubt; form 1)
- Ratio [1]: 2390 M⁻¹ s⁻¹
- Ratio [2]: 1560 M⁻¹ s⁻¹

SMILES: CCn1nnnc1NC(=O)N1CCC2(CC1)CC(c1cccc(OC(F)(F)F)c1)C2
- Ratio [1]: 6940 M⁻¹ s⁻¹
- Ratio [2]: 3420 M⁻¹ s⁻¹

SMILES: Cn1nnnc1NC(=O)N1CCC2(CC1)CC(c1cccc(C(F)(F)F)c1)CO2 (stereo in doubt; form 2)
- Ratio [1]: 3760 M⁻¹ s⁻¹
- Ratio [2]: 2110 M⁻¹ s⁻¹

SMILES: Cn1nnnc1NC(=O)N1CCC2(CC1)CC(c1cccc(C(F)(F)F)c1)CO2 (stereo in doubt; form 1) [listing 1 of 2 here]
- inhibition (INH) [4]: Not Active
- inhibition (INH) [6]: Not Active
- minimal effective dose [7]: 1 mg/kg

SMILES: CCc1cccc(C2CC3(CCN(C(=O)Nc4onc(C)c4C)CC3)C2)c1
- inhibition [3]: Active
- Ratio [1]: 5670 M⁻¹ s⁻¹
- inhibition (INH) [4]: Not Active
- inhibition [5]: Active
- inhibition (INH) [6]: Not Active
- Ratio [2]: 1340 M⁻¹ s⁻¹
- activity call (active/not active) [7]: inactive

SMILES: Cc1noc(NC(=O)N2CCC3(CC2)CC(c2ccc(C#N)cc2)CO3)c1C (racemic)
- Ratio [1]: 43.2 M⁻¹ s⁻¹
- Ratio [2]: 26.1 M⁻¹ s⁻¹

SMILES: Cc1noc(NC(=O)N2CCC3(CC2)CC(c2ccccc2)CO3)c1C (racemic)
- Ratio [1]: 461 M⁻¹ s⁻¹
- Ratio [2]: 315 M⁻¹ s⁻¹

SMILES: Cn1nnnc1NC(=O)N1CCC2(CC1)CC(c1cccc(Cl)c1)CO2 (stereo unspecified)
- Ratio [1]: 5600 M⁻¹ s⁻¹
- Ratio [2]: 1970 M⁻¹ s⁻¹

SMILES: COc1ccc(C2CC3(CCN(C(=O)Nc4onc(C)c4C)CC3)C2)cc1
- Ratio [1]: 1760 M⁻¹ s⁻¹
- Ratio [2]: 585 M⁻¹ s⁻¹

SMILES: Cc1cc(NC(=O)N2CCC3(CC2)CC(c2cccc(OC(F)(F)F)c2)C3)on1
- Ratio [1]: 113 M⁻¹ s⁻¹

SMILES: Cc1noc(NC(=O)N2CCC3(CC2)CC(c2cccc(Cl)c2)C3)c1C
- inhibition [3]: Active
- Ratio [1]: 3940 M⁻¹ s⁻¹
- inhibition (INH) [4]: Not Active
- inhibition [5]: Active
- inhibition (INH) [6]: Not Active
- Ratio [2]: 3560 M⁻¹ s⁻¹
- activity call (active/not active) [7]: Active
- minimal effective dose [7]: 1 mg/kg

SMILES: CCc1c(C)noc1NC(=O)N1CCC2(CC1)CC(c1cccc(OC(F)(F)F)c1)C2
- Ratio [1]: 338 M⁻¹ s⁻¹

SMILES: CCc1noc(NC(=O)N2CCC3(CC2)CC(c2cccc(OC(F)(F)F)c2)C3)c1C
- Ratio [1]: 1650 M⁻¹ s⁻¹
- Ratio [2]: 1660 M⁻¹ s⁻¹

SMILES: COc1cccc(C2CC3(CCN(C(=O)Nc4onc(C)c4C)CC3)C2)c1
- Ratio [1]: 2190 M⁻¹ s⁻¹
- Ratio [2]: 741 M⁻¹ s⁻¹

SMILES: Cc1noc(NC(=O)N2CCC3(CC2)CC(c2cccc(C(F)(F)F)c2)CO3)c1C (racemic)
- Ratio [1]: 1330 M⁻¹ s⁻¹
- Ratio [2]: 2680 M⁻¹ s⁻¹

SMILES: Cn1ncnc1NC(=O)N1CCC2(CC1)CC(c1cccc(OC(F)(F)F)c1)C2
- Ratio [1]: < 10 M⁻¹ s⁻¹

SMILES: Cc1noc(NC(=O)N2CCC3(CC2)CC(c2ccccc2OC(F)(F)F)C3)c1C
- Ratio [1]: 839 M⁻¹ s⁻¹
- Ratio [2]: 564 M⁻¹ s⁻¹

SMILES: Cn1nnc(NC(=O)N2CCC3(CC2)CC(c2cccc(OC(F)(F)F)c2)C3)n1
- Ratio [1]: 165 M⁻¹ s⁻¹
- Ratio [2]: 152 M⁻¹ s⁻¹

SMILES: Cc1noc(NC(=O)N2CCC3(CC2)CC(c2ccc(Cl)cc2)C3)c1C
- Ratio [1]: 2030 M⁻¹ s⁻¹
- Ratio [2]: 2070 M⁻¹ s⁻¹

SMILES: Cc1noc(NC(=O)N2CCC3(CC2)CC(c2cccc(Cl)c2)CO3)c1C (racemic)
- Ratio [1]: 2040 M⁻¹ s⁻¹
- Ratio [2]: 2670 M⁻¹ s⁻¹

SMILES: Cc1noc(NC(=O)N2CCC3(CC2)CC(c2ccc(C(F)(F)F)cc2)CO3)c1C (racemic)
- Ratio [1]: 481 M⁻¹ s⁻¹
- Ratio [2]: 714 M⁻¹ s⁻¹

SMILES: Cc1onc(NC(=O)N2CCC3(CC2)CC(c2cccc(OC(F)(F)F)c2)C3)c1C
- Ratio [1]: 64 M⁻¹ s⁻¹
- Ratio [2]: 34.2 M⁻¹ s⁻¹

SMILES: Cn1nnnc1NC(=O)N1CCC2(CC1)CC(c1cccc(C(F)(F)F)c1)CO2 (stereo in doubt; form 1) [listing 2 of 2 here]
- inhibition [3]: Active
- Ratio [1]: 4600 M⁻¹ s⁻¹
- inhibition [5]: Active
- Ratio [2]: 2160 M⁻¹ s⁻¹
- activity call (active/not active) [7]: Active

SMILES: Cc1noc(NC(=O)N2CCC3(CC2)CC(c2cccc(Cl)c2)CO3)c1C (stereo in doubt; form 2)
- Ratio [1]: 2590 M⁻¹ s⁻¹
- Ratio [2]: 3830 M⁻¹ s⁻¹

SMILES: Cc1cccc(C2CC3(CCN(C(=O)Nc4onc(C)c4C)CC3)C2)c1
- Ratio [1]: 2870 M⁻¹ s⁻¹
- Ratio [2]: 1620 M⁻¹ s⁻¹

SMILES: Cc1noc(NC(=O)N2CCC3(CC2)CC(c2cccc(C(F)(F)F)c2)C3)c1C
- Ratio [1]: 3060 M⁻¹ s⁻¹
- Ratio [2]: 3690 M⁻¹ s⁻¹

SMILES: Cc1noc(NC(=O)N2CCC3(CC2)CC(c2cccc(Oc4ccc(C(F)(F)F)cn4)c2)C3)c1C
- Ratio [2]: 9460 M⁻¹ s⁻¹
